# Results: ChEMBL document CHEMBL4177746, “Discovery of orally efficacious RORγt inverse agonists. Part 2: Design, synthesis, and biological evaluation of novel tetrahydroisoquinoline derivatives” (Bioorg Med Chem, 2018)
# Columns and labels:
# [1] = (§1) AUC (0 to 8 hrs) in mouse at 1 mg/kg, po administered via cassette dose by LC-MS/MS analysis; type: ADME, organism-based; design: time < 8 hr, dose 1 mg/kg, route oral; conditions: in vivo
# Summary of the method: (§2)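 Cassette oral dosing of mice at 1 mg/kg. Blood was sampled after dosing and centrifuged to give plasma. Plasma was deproteinized with acetonitrile containing internal standard, centrifuged, diluted with LC mobile phase and centrifuged again for analysis. Values are means of three determinations.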
# [2] = Oral bioavailability in mouse at 1 mg/kg administered via cassette dose by LC-MS/MS analysis; type: ADME, organism-based; conditions: in vivo; summary of the method: as §2
# Mus musculus [3] = test: Effect on IFNgamma expression in po dosed Balb/c mouse measured after 24 hrs by qRT-PCR analysis; type: ADME, organism-based; conditions: in vivo
# [4] = Cmax in Balb/c mouse at 3 mg/kg, po; type: ADME, organism-based; design: dose 3 mg/kg, route oral; conditions: in vivo
# Summary of the method: (§3)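 Male Balb/c mice, 7 weeks old, received intradermal ear injection of recombinant mouse IL-23 (500 ng/10 μL PBS) under isoflurane. Compound was suspended in 0.5% methylcellulose and given orally at 3, 10 or 30 mg/kg, 30 min before and 8 h after IL-23. Plasma concentration was measured in parallel with the PD assay, giving Cmax and […].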
# [5] = Cmax in Balb/c mouse at 10 mg/kg, po; type: ADME, organism-based; design: dose 10 mg/kg, route oral; conditions: in vivo; summary of the method: as §3
# [6] = Cmax in Balb/c mouse at 30 mg/kg, po; type: ADME, organism-based; design: dose 30 mg/kg, route oral; conditions: in vivo; summary of the method: as §3
# [7] = AUC (0 to 24 hrs) in Balb/c mouse at 3 mg/kg, po; type: ADME, organism-based; design: dose 3 mg/kg, time < 24 hr, route oral; conditions: in vivo
# Summary of the method: (§4)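 Male Balb/c mice, 7 weeks old, received 3, 10 or 30 mg/kg orally as a suspension in 0.5% methylcellulose. Dosing was 30 min before and 8 h after intradermal ear injection of recombinant mouse IL-23 (500 ng in 10 μL PBS). Plasma drug levels were measured alongside this PD study, and AUC was taken over 0–24 h.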
# [8] = AUC (0 to 24 hrs) in Balb/c mouse at 10 mg/kg, po; type: ADME, organism-based; design: time < 24 hr, dose 10 mg/kg, route oral; conditions: in vivo; summary of the method: as §4
# [9] = AUC (0 to 24 hrs) in Balb/c mouse at 30 mg/kg, po; type: ADME, organism-based; design: time < 24 hr, dose 30 mg/kg, route oral; conditions: in vivo; summary of the method: as §4
# Mus musculus [10] = test: Drug uptake in po dosed Balb/c mouse; type: ADME, organism-based; conditions: in vivo; summary of the method: as §3
# Mus musculus [11] = species on record: Mus musculus; test: animal or person; conditions: Balb/c, po
# Mus musculus [12] = test: as §1; type: ADME, organism-based; design: time < 8 hr, dose 1 mg/kg, route oral; conditions: in vivo, 8 h; summary of the method: as §2
AUC(0-t) at 8 h [1],bioavailability [2],SMILES,other results
6890 ng·h/mL,94%,COc1ccc2c(c1)CCN(C(=O)CCCC(=O)O)[C@H]2C(=O)Nc1cc(F)c([Si](C)(C)C)c(F)c1,Activity (Mus musculus [3]): Non-Toxic; Cmax [4]: 1630 ng/mL; Cmax [5]: 7720 ng/mL; Cmax [6]: 19000 ng/mL; AUC(0-t) at 24 h [7]: 10700 ng·h/mL; AUC(0-t) at 24 h [8]: 48000 ng·h/mL; AUC(0-t) at 24 h [9]: 159000 ng·h/mL; Drug uptake (Mus musculus [10]): Dose-dependent effect; ED50 (Mus musculus [11]): 2.8 mg/kg
92 ng·h/mL,14%,COc1ccc2c(c1)CCN(C(=O)CCCC(N)=O)[C@H]2C(=O)Nc1cc(F)c([Si](C)(C)C)c(F)c1,–
120 ng·h/mL,13%,COc1ccc2c(c1)CCN(C(=O)CC1SC(=O)NC1=O)[C@H]2C(=O)Nc1cc(F)c([Si](C)(C)C)c(F)c1 (stereo not given in full),–
200 ng·h/mL,11%,COc1ccc2c(c1)CCN(C(=O)c1cc(O)no1)[C@H]2C(=O)Nc1cc(F)c([Si](C)(C)C)c(F)c1,–
619 ng·h/mL,51%,COc1ccc2c(c1)CCN(C(=O)/C=C/C(=O)O)[C@H]2C(=O)Nc1cc(F)c([Si](C)(C)C)c(F)c1,–
162 ng·h/mL,8.5%,COc1ccc([C@H](C(=O)Nc2cc(F)c([Si](C)(C)C)c(F)c2)N(C)C(=O)CCC(=O)O)cc1,–
159 ng·h/mL,34%,COc1ccc2c(c1)CCN(C(=O)CC(C)(O)CC(=O)O)[C@H]2C(=O)Nc1cc(F)c([Si](C)(C)C)c(F)c1 (stereo not given in full),–
2270 ng·h/mL,40%,COc1ccc2c(c1)CCN(C(=O)CC(C)(C)CC(=O)O)[C@H]2C(=O)Nc1cc(F)c([Si](C)(C)C)c(F)c1,–
–,18%,COc1ccc([C@H](C(=O)Nc2cc(F)c([Si](C)(C)C)c(F)c2)N(C)C(=O)c2cc(O)no2)cc1,AUC (Mus musculus [12]): 374 ng·h/mL
1030 ng·h/mL,84%,COc1ccc2c(c1)CCN(C(=O)CCCCC(=O)O)[C@H]2C(=O)Nc1cc(F)c([Si](C)(C)C)c(F)c1,–
2500 ng·h/mL,65%,COc1ccc2c(c1)CCN(C(=O)CC(C)CC(=O)O)[C@H]2C(=O)Nc1cc(F)c([Si](C)(C)C)c(F)c1 (stereo not given in full),–
29.5 ng·h/mL,9%,COc1ccc2c(c1)OCCN(C(=O)c1cc(O)no1)[C@H]2C(=O)Nc1cc(F)c([Si](C)(C)C)c(F)c1,–

SMILES,AUC(0-t) at 8 h [1],bioavailability [2],other results
COc1ccc2c(c1)CCN(C(=O)CCC(=O)O)[C@H]2C(=O)Nc1cc(F)c([Si](C)(C)C)c(F)c1,2500 ng·h/mL,51%,–
